Test results published in ChEMBL document CHEMBL5653630, “Activation of the p53-MDM4 regulatory axis defines the anti-tumour response to PRMT5 inhibition through its role in regulating cellular splicing” (Sci Rep, 2018).
Active and inactive are the calls of the source. The rule behind the calls is not given here.

Assays:
[1] = molecular target: E3 ubiquitin-protein ligase Mdm2 (Homo sapiens) (UniProt Q00987); experiment: In vivo inhibition of PRMT5 in human Z138 cells xenografted in mouse assessed as increase in MDM2 expression at 100 mg/kg, po BID measured for 7 days; format: functional, organism-based; details: Z-138, time 7.0 day
Chain of E3 ubiquitin-protein ligase Mdm2 (Homo sapiens) (Q00987 whole entry, looked up): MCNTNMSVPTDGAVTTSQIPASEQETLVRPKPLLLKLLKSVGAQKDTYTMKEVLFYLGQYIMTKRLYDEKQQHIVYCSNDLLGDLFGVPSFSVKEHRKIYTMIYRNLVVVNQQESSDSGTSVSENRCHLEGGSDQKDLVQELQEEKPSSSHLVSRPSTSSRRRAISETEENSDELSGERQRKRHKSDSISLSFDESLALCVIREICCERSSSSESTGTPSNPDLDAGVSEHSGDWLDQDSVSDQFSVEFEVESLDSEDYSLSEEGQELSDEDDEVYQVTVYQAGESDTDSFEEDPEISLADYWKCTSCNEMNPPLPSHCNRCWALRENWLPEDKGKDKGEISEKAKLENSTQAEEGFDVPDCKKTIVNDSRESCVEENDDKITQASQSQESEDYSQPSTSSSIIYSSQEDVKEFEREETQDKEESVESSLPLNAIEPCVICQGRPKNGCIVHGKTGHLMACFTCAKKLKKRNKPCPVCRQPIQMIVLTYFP

Z-138 [2] = experiment: Antitumor activity against human Z138 cells xenografted in po dosed mouse measured for 21 days; format: functional, organism-based; details: dose lower […], dose upper 200.0 mg/kg, time 21.0 day
MCL = experiment: Induction of cell cycle arrest in human MCL cells assessed as increase in 2n cell population measured upto 5000 nM measured for 3 days by propidium iodide staining based flow cytometric analysis; format: functional; details: time 3.0 day
DBTRG-05MG = experiment: Antiproliferative activity against human DBTRG-05MG cells assessed as cell growth inhibition incubated for 10 days; format: functional; details: 240 h, time 10 day
In short: (§1)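 Outsourced panel run in 384-well plates. Cells were grown in RPMI-1640/10% FBS or a special medium at 37°C, 5% CO2. Compound was added 24 h after seeding as a 10-point, 3.16-fold series in 0.1% DMSO. Medium was refreshed and cells re-dosed at 168 h, with a time-zero plate kept. At 240 h cells were fixed, nuclei stained and imaged. gIC50 is growth midway between untreated and time zero, from a 4-parameter fit.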

G-402 = experiment: Antiproliferative activity against human G-402 cells assessed as cell growth inhibition incubated for 10 days; format: functional; details: G-402, 240 h, time 10 day; in short: as §1
ES-2 = experiment: Antiproliferative activity against human ES2 cells assessed as cell growth inhibition incubated for 10 days; format: functional; details: ES-2, 240 h, time 10 day; in short: as §1
SK-MES-1 = experiment: Antiproliferative activity against human SK-MES-1 cells assessed as cell growth inhibition incubated for 10 days; format: functional; details: SK-MES-1, 240 h, time 10 day
A101D = experiment: Antiproliferative activity against human A101D cells assessed as cell growth inhibition incubated for 10 days; format: functional; details: 240 h, time 10 day
In short: (§2)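 Cells kept in RPMI-1640 with 10% FBS, 2 mM L-alanyl-L-glutamine and 1 mM Na pyruvate (or a special medium) at 37°C, 5% CO2. Compound added 24 h after seeding, 10 concentrations in 3.16-fold dilution, 0.1% DMSO final. Medium replaced and cells re-dosed at 168 h; 240 h incubation. Nuclei fixed, dye-stained and imaged. gIC50 = growth midway between untreated and time-zero cell counts, from a 4-parameter fit.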

A549 = experiment: Antiproliferative activity against human A549 cells assessed as cell growth inhibition incubated for 10 days; format: functional; details: A549, 240 h, time 10 day; in short: as §2
MEG-01 = experiment: Antiproliferative activity against human MEG-01 cells assessed as cell growth inhibition incubated for 10 days; format: functional; details: MEG-01, 240 h, time 10 day
[3] = Antiproliferative activity against human OE21 cells assessed as cell growth inhibition incubated for 10 days; format: functional; details: OE21, 240 h, time 10 day
SK-NEP-1 = experiment: Antiproliferative activity against human SK-NEP-1 cells assessed as cell growth inhibition incubated for 10 days; format: functional; details: SK-NEP-1, 240 h, time 10 day
MES-SA = experiment: Antiproliferative activity against human MES-SA cells assessed as cell growth inhibition incubated for 10 days; format: functional; details: 240 h, time 10 day
[4] = molecular target: Protein arginine N-methyltransferase 5 (Homo sapiens) (UniProt O14744); experiment: Inhibition of PRMT5 in p53 knockout human Z138 cells at 1 to 100000 nM incubated for 3 to 6 days; format: cell-based; details: dose 1-100000 nM, time 3-6 day
Chain of Protein arginine N-methyltransferase 5 (Homo sapiens) (O14744 whole entry): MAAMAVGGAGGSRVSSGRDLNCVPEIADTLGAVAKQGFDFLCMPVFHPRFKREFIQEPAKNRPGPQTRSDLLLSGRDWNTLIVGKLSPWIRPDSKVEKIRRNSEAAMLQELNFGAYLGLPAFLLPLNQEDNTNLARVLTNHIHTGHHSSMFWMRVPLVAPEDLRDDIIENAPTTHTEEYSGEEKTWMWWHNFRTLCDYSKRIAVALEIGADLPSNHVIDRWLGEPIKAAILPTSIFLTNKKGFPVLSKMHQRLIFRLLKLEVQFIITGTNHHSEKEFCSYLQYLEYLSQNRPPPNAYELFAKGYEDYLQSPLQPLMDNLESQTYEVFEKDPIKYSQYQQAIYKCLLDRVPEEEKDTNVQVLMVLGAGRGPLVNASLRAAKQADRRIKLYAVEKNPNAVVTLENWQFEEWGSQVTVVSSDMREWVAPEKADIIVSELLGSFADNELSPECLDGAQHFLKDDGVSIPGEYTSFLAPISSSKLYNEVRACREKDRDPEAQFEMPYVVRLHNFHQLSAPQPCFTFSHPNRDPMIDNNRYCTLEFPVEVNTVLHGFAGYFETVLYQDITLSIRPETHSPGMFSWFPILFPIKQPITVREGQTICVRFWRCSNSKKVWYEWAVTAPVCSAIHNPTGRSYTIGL

DLD-1 = experiment: Antiproliferative activity against human DLD-1 cells assessed as cell growth inhibition incubated for 10 days; format: functional; details: DLD-1, 240 h, time 10 day; in short: as §1
Z-138 [5] = experiment: Induction of cell cycle arrest in p53 knockout human Z138 cells assessed as accumulation of cells at G1 phase at 50 to 500 nM incubated for 4 days; format: functional, cell-based; details: dose 50-500 nM, time 4.0 day
SJRH30 = experiment: Antiproliferative activity against human SJRH30 cells assessed as cell growth inhibition incubated for 10 days; format: functional; details: SJRH30, 240 h, time 10 day
A-427 = experiment: Antiproliferative activity against human A-427 cells assessed as cell growth inhibition incubated for 10 days; format: functional; details: A-427, 240 h, time 10 day; in short: as §2
[6] = molecular target: Protein arginine N-methyltransferase 5 (Homo sapiens) (UniProt O14744); experiment: Inhibition of PRMT5 in human Z138 cells assessed as short MDM4 splicing at 200 to 1000 nM incubated for 3 days by RT-PCR analysis; format: cell-based; details: dose 200-1000 nM, time 3.0 day
SW1463 = experiment: Antiproliferative activity against human SW1463 cells assessed as cell growth inhibition incubated for 10 days; format: functional; details: SW1463, 240 h, time 10 day
MIA PaCa-2 = experiment: Antiproliferative activity against human MIA PaCa-2 cells assessed as cell growth inhibition incubated for 10 days; format: functional; details: MIA PaCa-2, 240 h, time 10 day
Daoy = experiment: Antiproliferative activity against human Daoy cells assessed as cell growth inhibition incubated for 10 days; format: functional; details: 240 h, time 10 day; in short: as §1
WI-38 = experiment: Antiproliferative activity against human WI-38 cells assessed as cell growth inhibition incubated for 10 days; format: functional; details: WI-38, 240 h, time 10 day
[7] = molecular target: Protein arginine N-methyltransferase 5 (Homo sapiens) (UniProt O14744); experiment: Inhibition of PRMT5 in human Z138 cells expressing full length MDM4 assessed as induction of p21 at 1 uM incubated for 4 days by Western blot analysis; format: cell-based; details: time 4.0 day
SK-N-DZ = experiment: Antiproliferative activity against human SK-N-DZ cells assessed as cell growth inhibition incubated for 10 days; format: functional; details: 240 h, time 10 day
[8] = molecular target: Protein arginine N-methyltransferase 5 (Homo sapiens) (UniProt O14744); experiment: Inhibition of PRMT5 in p53 knockout human Z138 cells effect on p53 expression at 500 nM incubated for 3 to 11 days by Western blot analysis; format: cell-based; details: time 3-11 day
LS-1034 = experiment: Antiproliferative activity against human LS1034 cells assessed as cell growth inhibition incubated for 10 days; format: functional; details: LS-1034, 240 h, time 10 day
[9] = Antiproliferative activity against human RKOAS451 cells assessed as cell growth inhibition incubated for 10 days; format: functional; details: RKOAS451, 240 h, time 10 day
NCI-H508 = experiment: Antiproliferative activity against human NCI-H508 cells assessed as cell growth inhibition incubated for 10 days; format: functional; details: NCI-H508, 240 h, time 10 day
[10] = Antiproliferative activity against human MT-3 cells assessed as cell growth inhibition incubated for 10 days; format: functional; details: MT-3, 240 h, time 10 day
DOHH-2 = experiment: Antiproliferative activity against human DOHH-2 cells assessed as cell growth inhibition incubated for 6 days by celltiter-glo assay; format: functional; details: DOHH-2, 144 h, time 6 day
U-937 = experiment: Antiproliferative activity against human U-937 cells assessed as cell growth inhibition incubated for 6 days by celltiter-glo assay; format: functional; details: U-937, 144 h, time 6 day
In short: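 Cells seeded in 384-well plates at an optimized density and held 24 h. CellTiter-Glo luminescence read at Day 0 and Day 6. Four-parameter fit. gIC50 = midpoint of the growth window between DMSO and T0. Curves required ≥1.5 population doublings.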

[11] = molecular target: Protein arginine N-methyltransferase 5 (Homo sapiens) (UniProt O14744); experiment: Inhibition of PRMT5 in human Z138 cells assessed as MDM4 splicing at 8 to 1000 nM incubated for 3 days by RT-PCR analysis; format: cell-based; details: dose 8-1000 nM, time 3.0 day

## CC(=O)N1CCC(Nc2cc(C(=O)NC[C@H](O)CN3CCc4ccccc4C3)ncn2)CC1 [PEMRAMETOSTAT]
[1]
  inhibition: Active
Z-138 [2]
  Activity: Dose-Dependent Effect
MCL
  Activity: Active

## O=C(NC[C@H](O)CN1CCc2ccccc2C1)c1ccnc(NC2CCC2)c1
DBTRG-05MG
  GI50: 156 nM
G-402
  GI50: 99.7 nM
ES-2
  GI50: 106 nM
SK-MES-1
  GI50: 807 nM
A101D
  GI50: 190 nM
A549
  GI50: 80.9 nM
MEG-01
  GI50: 10000 nM
[3]
  GI50: 146 nM
SK-NEP-1
  GI50: 264 nM
MES-SA
  GI50: 72 nM
[4]
  inhibition: Active
DLD-1
  GI50: 134 nM
Z-138 [5]
  Activity: Active
SJRH30
  GI50: 472 nM
A-427
  GI50: 130 nM
[6]
  inhibition: Active
SW1463
  GI50: 770 nM
MIA PaCa-2
  GI50: 158 nM
Daoy
  GI50: 270 nM
WI-38
  GI50: 18.5 nM
[7]
  inhibition: inactive
SK-N-DZ
  GI50: 257 nM
[8]
  inhibition: inactive
LS-1034
  GI50: 172 nM
[9]
  GI50: 113 nM
NCI-H508
  GI50: 307 nM
[10]
  GI50: 46.4 nM
DOHH-2
  GI50: 116 nM
U-937
  GI50: 49 nM
[11]
  inhibition: Active
